Sampled rows, rich in hits. Any-hit rate of the full collection: about 2.5%.
Platelet DG rel: modulates dense granule release in human platelets. AID 1663. inhibition, %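 (compounds screened at 7.5 µM in platelet-rich plasma)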. human platelet-rich plasma, SFLLRN dense granule ATP release, luminescence. 0.22% of 300,000 active;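 active means mean replicate score, as percent of positive control, at or above 50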
TRPC6 inhibitor: blocks the mouse TRPC6 cation channel; Q61143; HEK293-TRPC6, membrane potential dye, ACh-evoked depolarization; active compounds read low; 1.1% of 310,000 active; B-score at 10 µM;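 active means B-score under library mean minus 3 SD, initial fluorescence not abnormally high, positive integrated signal ratio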;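 further: B-score derived from integrated fluorescence ratio over the kinetic read; more negative B-score means stronger inhibition of depolarization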
TRPC6 activator: activators of mouse TRPC6 channel. HEK293-TRPC6 membrane potential dye fluorescence; active compounds read high. B-score at 10 µM. 0.13% of 310,000 active. AID 2550;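 active means B-score of the integrated fluorescence ratio above library mean plus 3 SD, and starting fluorescence ratio within library mean plus 5 SD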;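 further: higher score means more depolarization so channel activation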
TRPC4 agonist: TRPC4 (mouse) channel activation; HEK293 TRPC4beta/mu-opioid, Fluo4 calcium fluorescence; active compounds read high; B-score at 10 µM; 0.49% of 310,000 active; AID 2237;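 active means B-score above 5 SD of library B-scores, and initial fluorescence ratio not above library mean plus 5 SD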;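 further: positive B-score marks a calcium rise read as TRPC4 activation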
Target sequence (Q9QUQ5 whole entry, looked up): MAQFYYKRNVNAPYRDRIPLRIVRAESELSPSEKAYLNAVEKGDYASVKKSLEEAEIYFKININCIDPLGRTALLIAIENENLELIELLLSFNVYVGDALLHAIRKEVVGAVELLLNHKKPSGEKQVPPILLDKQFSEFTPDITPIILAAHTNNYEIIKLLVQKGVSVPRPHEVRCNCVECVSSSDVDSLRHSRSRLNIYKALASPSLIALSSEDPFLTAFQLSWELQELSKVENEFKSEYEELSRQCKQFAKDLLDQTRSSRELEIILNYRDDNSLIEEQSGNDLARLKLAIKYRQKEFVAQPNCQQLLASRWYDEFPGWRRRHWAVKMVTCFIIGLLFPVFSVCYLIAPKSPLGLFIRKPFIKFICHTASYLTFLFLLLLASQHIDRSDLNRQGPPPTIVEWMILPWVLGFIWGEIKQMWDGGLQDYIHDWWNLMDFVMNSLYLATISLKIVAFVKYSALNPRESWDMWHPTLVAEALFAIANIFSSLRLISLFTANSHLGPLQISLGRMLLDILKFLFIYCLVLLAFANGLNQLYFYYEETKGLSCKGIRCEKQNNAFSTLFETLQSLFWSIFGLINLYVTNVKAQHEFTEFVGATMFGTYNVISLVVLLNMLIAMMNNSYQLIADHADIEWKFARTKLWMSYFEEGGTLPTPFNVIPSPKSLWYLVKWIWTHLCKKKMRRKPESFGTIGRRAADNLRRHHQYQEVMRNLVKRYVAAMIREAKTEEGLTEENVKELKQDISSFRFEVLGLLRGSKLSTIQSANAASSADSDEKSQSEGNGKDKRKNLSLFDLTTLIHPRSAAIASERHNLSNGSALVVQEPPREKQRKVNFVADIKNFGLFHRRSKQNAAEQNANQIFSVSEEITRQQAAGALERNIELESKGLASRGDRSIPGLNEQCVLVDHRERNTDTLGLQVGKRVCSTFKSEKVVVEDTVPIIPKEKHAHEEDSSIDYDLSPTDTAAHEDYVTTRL
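System – HEK293 cells stably co-expressing mouse TRPC4beta and mu-opioid receptor · Signal – Fluo4 calcium-sensitive dye fluorescence, kinetic, 1 Hz baseline · Benchmarks – buffer (low) and maximal DAMGO (high) · Read-out – B score of integrated fluorescence ratio per well · Incubation – dye loading 45 min room temperature, 110 s kinetic read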
TRPC4 inh: TRPC4 (mouse) channel inhibition; B-score at 10 µM; Q9QUQ5; 0.39% of 300,000 active; HEK293 TRPC4beta/mu-opioid, DAMGO-evoked Fluo4 calcium flux; active compounds read low; AID 2247;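 active means B-score over 3 SD under the library average, no early fluorescence shift, positive overall ratio signal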
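Test system – stable TRPC4beta/mu-opioid receptor HEK293 cells · Probe or stimulus – DAMGO, a submaximal dose followed by a maximal one · Dosing – one concentration per compound · Signal – Fluo4 calcium fluorescence by kinetic imaging, 5 s 1 Hz baseline · Evaluation – per-well B score of integrated baseline-normalized Fluo4 ratio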
TRPC4 PAM: allosterically enhances the mouse TRPC4 cation channel; Q9QUQ5; HEK293 TRPC4beta/mu-opioid, DAMGO EC20, Fluo-4 Ca2+ flux; active compounds read high; B-score at 10 µM; 0.42% of 310,000 active; AID 2227;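 active means B-score of calcium response area above 5 SD of library B-scores, with initial fluorescence ratio within 5 SD of library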
TRPC4 spec 2: second selectivity test of TRPC6 inhibitors: effect on mouse TRPC4. shares compounds with TRPC6 inhibitor. 42% of 920 active. inhibition, % at 10 µM. HEK293 TRPC4/MOR, membrane potential dye fluorescence; channel activated by saturating DAMGO dose. AID 2776;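 active means compounds whose fluorescence signal differed from control wells by over 3 SD, either direction, in both duplicate plates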
TRPC4 spec: selectivity of TRPC6 inhibitors: effect on mouse TRPC4. HEK293 TRPC4/mu-opioid, membrane potential fluorescence. shares compounds with TRPC6 inhibitor. 61% of 920 active. activity change, negative = inhibition, % at 10 µM;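 active means rise or fall in signal beyond 3 SD of buffer-only wells in both replicate plates, either sign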;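 further: integrated kinetic ratio of fluorescence range over baseline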
HEK293 MPD ctr 2-1: parental HEK293 nonspecific activity of TRPC6 inhibitors, second screen; parental HEK293 membrane potential dye fluorescence; maximal acetylcholine challenge after compound addition; shares compounds with TRPC6 inhibitor; signal change vs control, % at 10 µM; 31% of 920 active;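 active means membrane potential signal moving either way by over 3 SD of the maximum-effect control, in both duplicate plates, meaning non-specific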
HEK293 MPD ctr-1: parental HEK293 nonspecific activity of TRPC6 inhibitors; membrane potential signal change, % at 10 µM; shares compounds with TRPC6 inhibitor; 60% of 920 active; parental HEK293 membrane potential dye fluorescence;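 active means membrane potential signal shifting up or down by more than 3 SD of buffer-only wells, on both duplicate plates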
HEK293 MPD ctr-2: counter-screen for TRPC6 modulators: effect in parental HEK293 cells; shares compounds with TRPC6 inhibitor; membrane potential dye fluorescence; membrane potential signal change, % at 10 µM; 51% of 2,400 active; AID 488924;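 active means membrane potential signal moves up or down beyond 5 SD from buffer-only wells, on both duplicate plates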
HEK293 MPD ctr 2-2: parental HEK293 nonspecific activity of TRPC6 modulators, second screen. shares compounds with TRPC6 inhibitor. membrane potential dye fluorescence; after compound, maximal acetylcholine stimulation. inhibition, % at 10 µM. 14% of 2,400 active;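 active means membrane potential signal drops by more than 5 SD from the mean control signal, in both duplicate plates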
TRPC4 ctr mod: selectivity of TRPC6 modulators against mouse TRPC4; shares compounds with TRPC6 inhibitor; HEK293 TRPC4/mu-opioid, membrane potential fluorescence; percent change from control (negative = decrease, positive = increase), % at 10 µM; 69% of 2,400 active; AID 488927;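 active means membrane potential signal moved up or down beyond 5 SD of buffer control wells, in both duplicate plates, actives on both sides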
TRPC4/MOR inh 2: second selectivity test of TRPC6 modulators against mouse TRPC4 | shares compounds with TRPC6 inhibitor | HEK293 TRPC4/mu-opioid, membrane potential dye fluorescence; stimulated with maximal-effect DAMGO | inhibition, % at 10 µM | 55% of 2,400 active;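 active means drop in membrane potential signal beyond 5 SD of the control wells in both duplicate plates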;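 further: TRPC4 counter screen for TRPC6 hits run under conditions tuned for TRPC6 not TRPC4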
TRPC6 inh conf: confirmation of mouse TRPC6 inhibitors | 43% of 3,300 active | shares compounds with TRPC6 inhibitor | HEK293-TRPC6, membrane potential dye, ACh-evoked depolarization | inhibition, % at 10 µM;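 active means fluorescence ratio falls more than 5 SD below the full-stimulation control mean, in both duplicate runs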;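 further: integrated fluorescence ratio of peak minus minimum over baseline after agonist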
TRPC6 act conf: mouse TRPC6 activator confirmation; activation, % at 10 µM; 11% of 2,800 active; AID 488961; shares compounds with TRPC6 inhibitor; HEK293-TRPC6 membrane potential dye fluorescence, FDSS;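 active means ratio signal rise beyond 5 SD above unstimulated control wells' mean, seen in both duplicate runs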
A number is an active result; n = inactive; x = no result shown.

SMILES | Platelet DG rel | TRPC6 inhibitor | TRPC6 activator | TRPC4 agonist | TRPC4 inh | TRPC4 PAM | HEK293 MPD ctr-2 | HEK293 MPD ctr 2-2 | TRPC4 ctr mod | TRPC4/MOR inh 2 | TRPC6 inh conf | TRPC6 act conf | others
O=C1CCCN1c1ccc(S(=O)(=O)O)cc1 (tested in a mixture with another compound) | n | n | n | n | n | n | x | x | x | x | x | x
O=[N+]([O-])c1ccccc1CNCCc1c[nH]c2ccccc12 | n | -5.55 | n | n | n | n | n | n | n | 42.5% | n | n
CCCC(CCC)C(=O)OC[N+](C)(C)CCOC(=O)C(O)(c1ccccc1)C1CCCC1 (configuration not stated) | n | -11 | n | n | n | n | x | x | x | x | 92% | n | TRPC4 spec 2=n;TRPC4 spec=n;HEK293 MPD ctr 2-1=-29%;HEK293 MPD ctr-1=n
Clc1ccc(CCNCc2ccncc2)c(Cl)c1 | n | n | n | 50 | n | n | x | x | x | x | x | x
CCOC(=O)c1c(C)n(Cc2ccco2)c2ccc(O)cc12 | n | n | n | n | n | n | x | x | x | x | x | x
CCN(CC)C(=O)c1ccc(N(Cc2ccccc2)S(C)(=O)=O)cc1 | n | n | n | n | n | n | x | x | x | x | x | x
O=C(c1cc(F)ccc1F)C1CCCN(Cc2cc(Cl)ccc2O)C1 (configuration not stated) | n | n | n | n | n | n | x | x | x | x | x | x
CN1CCC(O)(c2ccc(Cl)cc2)C(C(=O)c2ccc(Cl)cc2)C1 (configuration not stated) | n | -5.4 | n | n | n | n | n | n | n | 35% | n | n
COc1ccc2[nH]cc(C(=O)CN(C)C)c2c1 | n | n | n | n | n | n | x | x | x | x | x | x
CC(C)(C)C(=O)OC[N+](C)(C)CCOC(=O)C(O)(c1ccccc1)C1CCCC1 (configuration not stated) | n | -5.6 | n | n | n | n | n | 83% | n | n | 86% | n
Cc1ccc2cc(CNCCc3ccccc3C)c(=O)[nH]c2c1 | n | -5.1 | n | n | n | n | n | n | n | 78% | 46% | n
CCN1C[C@@]2(COC)C3[C@@H](OC)[C@H]4[C@@H]1[C@@]3(C1C[C@H]3[C@H](O)C1[C@]4(O)C[C@H]3OC)[C@@H](OC)C[C@H]2O (some centres not stated) | n | n | n | n | n | n | x | x | x | x | x | x
CN(C)C(=O)Oc1ccc2c(c1)O/C(=C\c1cccc(Cl)c1)C2=O | n | n | n | n | n | n | x | x | x | x | x | x
CN1CCc2nc3sc(C#N)c(N)c3c(-c3cccs3)c2C1 | n | -9.19 | n | n | n | n | -191.5% | n | -31.5% | 34.0% | n | n
O=c1c2ccccc2nc(-c2ccccc2Cl)n1-c1ccc(O)cc1 | n | n | n | n | n | n | x | x | x | x | x | x
N#CCCn1cc(C(=O)O)c(-c2cccc([N+](=O)[O-])c2)n1 | n | n | n | n | n | n | x | x | x | x | x | x
c1ccc(-c2[nH]c(-c3ccccc3)[n+](CC3CO3)c2-c2ccccc2)cc1 (configuration not stated) | n | n | n | n | n | n | x | x | x | x | x | x
COc1cc(OC)c(OC)cc1CNCCc1cccc(F)c1 | n | n | n | n | n | n | x | x | x | x | x | x
CC1=NN(Cc2c[nH]c3ccccc23)C(C)(C)C1 | n | n | n | n | n | n | x | x | x | x | x | x
CCOC(=O)c1c(N)n(CCN2CCCCC2)c2nc3ccccc3nc12 | n | -5.87 | n | n | n | n | -135.0% | n | -28.0% | 56.0% | 56.5% | n
CCCCn1c(C)c(C(=O)OCC)c2c(CN3CCOCC3)c(O)ccc21 | n | -5.26 | n | n | n | n | -88.5% | n | -12.5% | 66.5% | 62.5% | n
Cc1cccc(CCNCc2cc3cccc(C)c3[nH]c2=O)c1 | n | -10 | n | n | n | n | x | x | x | x | 102% | n | TRPC4 spec 2=15%;TRPC4 spec=-13%;HEK293 MPD ctr 2-1=25%;HEK293 MPD ctr-1=n
COc1ccccc1N1C(=O)CC(=O)NC1=O | n | n | n | n | n | n | x | x | x | x | x | x
Cc1ccc(C)c(NC(=O)CSc2nnc([C@@H](N)Cc3c[nH]c4ccccc34)o2)c1 | n | n | n | n | n | n | x | x | x | x | x | x
CN1CCN(CCC(C#N)(c2ccccc2)c2ccccc2)CC1 | n | -7.24 | n | n | n | n | x | x | x | x | n | x | TRPC4 spec 2=n;TRPC4 spec=2.6%;HEK293 MPD ctr 2-1=15.0%;HEK293 MPD ctr-1=7.2%
SMILES | Platelet DG rel | TRPC6 inhibitor | TRPC6 activator | TRPC4 agonist | TRPC4 inh | TRPC4 PAM | HEK293 MPD ctr-2 | HEK293 MPD ctr 2-2 | TRPC4 ctr mod | TRPC4/MOR inh 2 | TRPC6 inh conf | TRPC6 act conf | others
Cc1[nH]c2ccccc2c1CCCNC1CCCCC1 | n | -5.7 | n | n | n | n | n | n | n | 44% | n | n
CN[C@H]1C[C@H]2O[C@@](C)([C@H]1OC)n1c3ccccc3c3c4c(c5c6ccccc6n2c5c31)C(=O)NC4 | n | -5.8 | n | n | n | 27 | x | x | x | x | x | x
COc1cccc(CN2CCNCC2)c1OC | n | n | n | n | n | n | x | x | x | x | x | x
c1cc(C2N3CCCN2CC3)ccn1 (configuration not stated) | n | n | n | n | n | n | x | x | x | x | x | x
CC(C)Sc1nnc([C@@H](N)Cc2ccccc2)o1 | n | n | n | n | n | n | x | x | x | x | x | x
CCCCn1c(C)c(C(=O)OCC)c2c(CN3CCCC3)c(O)ccc21 | n | -5.44 | n | n | n | n | n | n | n | 58.5% | 47.5% | n
